# Species on record: Homo sapiens
# Assay: Selectivity index, ratio of IC50 for inhibition of human 20S proteasome LMP2 activity in human RPMI-8226 cells overexpressing ABCB1 to IC50 for inhibition of human 20S proteasome LMP2 activity in human RPMI-8226 cells
# Format: cell-based
# How it was run: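 Carfilzomib-resistant RPMI 8226/ABCB1 line, kept drug-free for two weeks, alongside parental RPMI 8226. Cells exposed to varying inhibitor concentrations for 72 h, n=3 per concentration. Lysates (5 μg protein, pH 8.0 Tris/EDTA/0.035% SDS buffer) read with 100 μM Ac-PAL-AMC at ex 360/em 460 nm every minute for 1 h. IC50 from curve fitting, mean ± SD.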
row,Structure (SMILES),Ratio IC50
1,CC(C)C[C@H](NC(=O)[C@@H]1COCCCCCC(=O)N2CCC[C@H]2C(=O)N1)C(=O)[C@@]1(C)CO1,4.1
2,CC(C)C[C@H](NC(=O)[C@@H]1Cc2ccc(cc2)OCCCCCCCC(=O)N2CCC[C@H]2C(=O)N1)C(=O)[C@@]1(C)CO1,4.7

# System: not listed separately
# Assay: Inhibition of human 20S proteasome X using Ac-WLA-AMC as fluorogenic substrate measured every minute for 1 hr by fluorescence assay
# How it was run: (§1)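 Purified human 20S constitutive or immunoproteasome, 50 ng in 20 mM Tris-HCl, 0.5 mM EDTA, 0.035% SDS, pH 8.0. Preincubated 1 h with inhibitor at 3-10,000 nM (8 concentrations). Substrates at 100 μM: Ac-PAL-AMC (LMP2), Ac-nLPnLD-AMC (Y), Ac-ANW-AMC (LMP7). Ac-WLA-AMC (X) at 20 μM. AMC fluorescence (360/460 nm) read each minute for 1 h; 3 replicates.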
row,Structure (SMILES),IC50 [nM]
1,CC(C)C[C@H](NC(=O)[C@@H]1Cc2ccc(cc2)OCCCCCCC(=O)N2CCC[C@H]2C(=O)N1)C(=O)[C@@]1(C)CO1,> 10000
2,CC(C)C[C@H](NC(=O)[C@@H]1COCCCCCC(=O)N2CC(F)(F)C[C@H]2C(=O)N1)C(=O)[C@@]1(C)CO1,> 10000
3,CC(C)C[C@H](NC(=O)[C@@H]1COCCCCCC(=O)N2CCC[C@@]2(C)C(=O)N1)C(=O)[C@@]1(C)CO1,> 10000
4,CC(C)C[C@H](NC(=O)[C@H](Cc1ccccc1)NC(=O)[C@@H]1CCCN1C(=O)CNC(=O)c1cnccn1)C(=O)[C@@]1(C)CO1,> 10000
5,CC(C)C[C@H](NC(=O)[C@@H]1Cc2ccc(cc2)OCCCCCCCCC(=O)N2CCC[C@H]2C(=O)N1)C(=O)[C@@]1(C)CO1,5000
6,CC(C)C[C@H](NC(=O)[C@@H]1COCCCCCC(=O)NCC(=O)N2CCC[C@H]2C(=O)N1)C(=O)[C@@]1(C)CO1,> 10000
7,C[C@]1(C(=O)[C@H](CC2CCCCC2)NC(=O)[C@@H]2Cc3ccc(cc3)OCCCCCCCC(=O)N3CCC[C@H]3C(=O)N2)CO1,5000
8,CC(C)C[C@H](NC(=O)[C@@H]1COCCCCCC(=O)N2CCC[C@H]2C(=O)N1)C(=O)[C@@]1(C)CO1,1080
9,CC(C)C[C@H](NC(=O)[C@@H]1Cc2ccc(cc2)OCCCCCCCC(=O)N2CCC[C@H]2C(=O)N1)C(=O)[C@@]1(C)CO1,4770

# Target: T1, Proteasome subunit beta type-9 (Homo sapiens, UniProt P28065)
# T1 sequence (P28065 whole entry): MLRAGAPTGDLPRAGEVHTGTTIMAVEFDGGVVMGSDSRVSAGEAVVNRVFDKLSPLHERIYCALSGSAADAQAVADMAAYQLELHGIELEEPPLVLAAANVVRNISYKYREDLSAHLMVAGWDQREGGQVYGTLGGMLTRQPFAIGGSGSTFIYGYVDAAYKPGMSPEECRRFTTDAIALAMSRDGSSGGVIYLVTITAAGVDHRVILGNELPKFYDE
# Assay: Inhibition of human 20S proteasome LMP2 activity in human RPMI-8226 cells overexpressing ABCB1 using Ac-PAL-AMC as fluorogenic substrate incubated for 72 hrs by fluorescence assay
# Format: cell-based
row,Structure (SMILES),IC50 [nM]
1,CC(C)C[C@H](NC(=O)[C@@H]1COCCCCCC(=O)NCC(=O)N2CCC[C@H]2C(=O)N1)C(=O)[C@@]1(C)CO1,> 10000
2,CC(C)C[C@H](NC(=O)[C@@H]1COCCCCCC(=O)N2CCC[C@H]2C(=O)N1)C(=O)[C@@]1(C)CO1,147
3,CC(C)C[C@H](NC(=O)[C@@H]1Cc2ccc(cc2)OCCCCCCCC(=O)N2CCC[C@H]2C(=O)N1)C(=O)[C@@]1(C)CO1,161

# Target: T1, Proteasome subunit beta type-9
# Assay: Inhibition of human 20S proteasome LMP2 using Ac-PAL-AMC as fluorogenic substrate measured every minute for 1 hr by fluorescence assay
# How it was run: (§2)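 Preincubated 1 h with inhibitor at 3-10,000 nM (8 concentrations). Substrates at 100 μM: Ac-PAL-AMC (LMP2), Ac-nLPnLD-AMC (Y), Ac-ANW-AMC (LMP7). Ac-WLA-AMC (X) at 20 μM. AMC fluorescence (360/460 nm) read each minute for 1 h; 3 replicates.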
row,Structure (SMILES),IC50 [nM]
1,CC(C)C[C@H](NC(=O)[C@@H]1Cc2ccc(cc2)OCCCCCCC(=O)N2CCC[C@H]2C(=O)N1)C(=O)[C@@]1(C)CO1,423
2,CC(C)C[C@H](NC(=O)[C@@H]1COCCCCCC(=O)N2CC(F)(F)C[C@H]2C(=O)N1)C(=O)[C@@]1(C)CO1,238
3,CC(C)C[C@H](NC(=O)[C@@H]1COCCCCCC(=O)N2CCC[C@@]2(C)C(=O)N1)C(=O)[C@@]1(C)CO1,4580
4,CC(C)C[C@H](NC(=O)[C@@H]1Cc2ccc(cc2)OCCCCCCCCC(=O)N2CCC[C@H]2C(=O)N1)C(=O)[C@@]1(C)CO1,414
5,CC(C)C[C@H](NC(=O)[C@@H]1COCCCCCC(=O)NCC(=O)N2CCC[C@H]2C(=O)N1)C(=O)[C@@]1(C)CO1,69.4
6,C[C@]1(C(=O)[C@H](CC2CCCCC2)NC(=O)[C@@H]2Cc3ccc(cc3)OCCCCCCCC(=O)N3CCC[C@H]3C(=O)N2)CO1,168
7,CC(C)C[C@H](NC(=O)[C@@H]1COCCCCCC(=O)N2CCC[C@H]2C(=O)N1)C(=O)[C@@]1(C)CO1,413
8,CC(C)C[C@H](NC(=O)[C@@H]1Cc2ccc(cc2)OCCCCCCCC(=O)N2CCC[C@H]2C(=O)N1)C(=O)[C@@]1(C)CO1,129

# Target: T1, Proteasome subunit beta type-9
# Assay: Inhibition of human 20S proteasome LMP2 activity in human RPMI-8226 cells using Ac-PAL-AMC as fluorogenic substrate incubated for 72 hrs by fluorescence assay
# Format: cell-based
row,Structure (SMILES),IC50 [nM]
1,CC(C)C[C@H](NC(=O)[C@@H]1COCCCCCC(=O)NCC(=O)N2CCC[C@H]2C(=O)N1)C(=O)[C@@]1(C)CO1,> 10000
2,CC(C)C[C@H](NC(=O)[C@@H]1COCCCCCC(=O)N2CCC[C@H]2C(=O)N1)C(=O)[C@@]1(C)CO1,35.8
3,CC(C)C[C@H](NC(=O)[C@@H]1Cc2ccc(cc2)OCCCCCCCC(=O)N2CCC[C@H]2C(=O)N1)C(=O)[C@@]1(C)CO1,33.9

# System: not listed separately
# Assay: Inhibition of human 20S proteasome Y using Ac-nLPnLD-AMC as fluorogenic substrate measured every minute for 1 hr by fluorescence assay
# How it was run: as §2
row,Structure (SMILES),IC50 [nM]
1,CC(C)C[C@H](NC(=O)[C@@H]1Cc2ccc(cc2)OCCCCCCCCC(=O)N2CCC[C@H]2C(=O)N1)C(=O)[C@@]1(C)CO1,414
2,CC(C)C[C@H](NC(=O)[C@@H]1COCCCCCC(=O)N2CCC[C@H]2C(=O)N1)C(=O)[C@@]1(C)CO1,1500
3,CC(C)C[C@H](NC(=O)[C@@H]1Cc2ccc(cc2)OCCCCCCCC(=O)N2CCC[C@H]2C(=O)N1)C(=O)[C@@]1(C)CO1,715

# Target: T2, Proteasome subunit beta type-8 (Homo sapiens, UniProt P28062)
# T2 sequence (P28062 whole entry): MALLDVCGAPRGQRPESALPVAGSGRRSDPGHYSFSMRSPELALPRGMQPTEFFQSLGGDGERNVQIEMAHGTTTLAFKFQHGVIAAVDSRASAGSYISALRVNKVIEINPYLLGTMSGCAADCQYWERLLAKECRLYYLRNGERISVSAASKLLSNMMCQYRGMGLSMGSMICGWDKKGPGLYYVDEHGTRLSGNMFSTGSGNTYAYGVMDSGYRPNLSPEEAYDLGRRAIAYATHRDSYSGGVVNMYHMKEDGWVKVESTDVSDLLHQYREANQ
# Assay: Inhibition of human 20S proteasome LMP7 using Ac-ANW-AMC as fluorogenic substrate measured every minute for 1 hr by fluorescence assay
# How it was run: as §1
row,Structure (SMILES),IC50 [nM]
1,CC(C)C[C@H](NC(=O)[C@@H]1Cc2ccc(cc2)OCCCCCCC(=O)N2CCC[C@H]2C(=O)N1)C(=O)[C@@]1(C)CO1,> 10000
2,CC(C)C[C@H](NC(=O)[C@@H]1COCCCCCC(=O)N2CC(F)(F)C[C@H]2C(=O)N1)C(=O)[C@@]1(C)CO1,> 10000
3,CC(C)C[C@H](NC(=O)[C@@H]1COCCCCCC(=O)N2CCC[C@@]2(C)C(=O)N1)C(=O)[C@@]1(C)CO1,> 10000
4,CC(C)C[C@H](NC(=O)[C@@H]1Cc2ccc(cc2)OCCCCCCCCC(=O)N2CCC[C@H]2C(=O)N1)C(=O)[C@@]1(C)CO1,342
5,CC(C)C[C@H](NC(=O)[C@@H]1COCCCCCC(=O)NCC(=O)N2CCC[C@H]2C(=O)N1)C(=O)[C@@]1(C)CO1,> 10000
6,C[C@]1(C(=O)[C@H](CC2CCCCC2)NC(=O)[C@@H]2Cc3ccc(cc3)OCCCCCCCC(=O)N3CCC[C@H]3C(=O)N2)CO1,2690
7,CC(C)C[C@H](NC(=O)[C@@H]1COCCCCCC(=O)N2CCC[C@H]2C(=O)N1)C(=O)[C@@]1(C)CO1,> 10000
8,CC(C)C[C@H](NC(=O)[C@@H]1Cc2ccc(cc2)OCCCCCCCC(=O)N2CCC[C@H]2C(=O)N1)C(=O)[C@@]1(C)CO1,1520

# Reference: ChEMBL document CHEMBL4828720, “Macrocyclic Immunoproteasome Inhibitors as a Potential Therapy for Alzheimer's Disease” (J Med Chem, 2021)
